According to PubChem BioAssay:
Activity calls are given as the source filed them.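 Rule for the calls, unless noted: active = viability at or under a set limit in both replicates, limit being median viability minus 3 SD (cut at about 48% in these data, passing the limit was not always enough); inconclusive = at or under the limit in just one replicate; inactive = at or above the limit in both replicates.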

How the values were obtained:
[1] = HUVEC growth inhibition – cell-based, human, primary screen (AID 575;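 active = viability at or below 30% in both replicate assays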;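 note: 100% = median of untreated cell wells with 0.1% DMSO on each plate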); details: HUVEC proliferation, CellTiter-Glo luminescence, 72 h; at 10 µM; stronger effect = lower value
Procedure, shortened: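 Test system: HUVEC primary cells. Quantity: 1250 endothelial cells in each well. Dosing: single-point 10 µM, DMSO 0.1% final. Incubation: 72 h treatment at 37 °C. Measured by: CTG luminescence. Control set: DMSO cell controls and MePR drug controls. Plate: collagen-coated 384-well format.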

[2] = growth inhibitors of H69AR lung tumor, primary screen, human, duplicate replicates (AID 580); details: H69AR lung tumor cells viability, ATP luminescence, 72 h; at 10 µM; stronger effect = lower value;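 note: 100% = mean luminescence of untreated wells and 0% = no signal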
[3] = reversal of MRP1-mediated doxorubicin resistance, pilot screen, H69AR cells, doxorubicin co-treatment (AID 601;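 active = viability loss from added drug above about 55%, and viability with drug at most 40%, in both replicates, limit read from the data, passing the limit was not always enough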); details: CellTiter-Glo, 72 h, at 10 µM; for differential viability (reversal): stronger effect = higher value
[4] = 384-well plate pilot, post-Golgi transport modulator project, inhibition of yeast transport mutant growth (AID 636; in the data active = inhibition above about 31%); details: absorbance 615 nm, about 18 h, stronger effect = higher value
[5] = growth suppression of yeast trafficking mutant, preliminary HTS, modulators of trafficking downstream of Golgi apparatus project, 1536-format plate, OD 615 nm (AID 637; in the data active = inhibition above about 30%); details: yeast transport mutant growth, absorbance 615 nm, 18 h; stronger effect = higher value
[6] = H69AR cells + 2 uM doxorubicin, measured here: viability with 2 uM doxorubicin, stronger effect = lower value
[7] = H69AR cells, compound alone cytotoxicity

Structure (SMILES)	viability [1]	viability [2]	differential viability (reversal) ([3]; H69AR cells + 2 uM doxorubicin)	viability [3, 6]	viability [3, 7]	inhibition [4]	inhibition [5]
CC1(c2ccc(OC(F)F)cc2)NC(=O)N(CC(=O)Nc2ccc3c(c2)OCO3)C1=O (configuration not stated)	81.6% (inactive)	91.7% (inactive)	-2.95% (inactive)	94.7%	91.7%	-5.71% (inactive)	-3.65% (inactive)
O=C(CN(CC1CCCO1)C(=O)CCC(=O)Nc1ccccn1)NCC1CCCO1 (configuration not stated)	103% (inactive)	100% (inactive)	11.8% (inactive)	88.2%	100%	-7.73% (inactive)	-3.97% (inactive)
N#CCSCC(=O)Nc1ccc(F)cc1	91.7% (inactive)	93.1% (inactive)	9.54% (inactive)	83.6%	93.1%	-3.68% (inactive)	0% (inactive)
Cn1nc(-c2ccc(C(=O)N3CCN(c4ccccc4)CC3)cc2)c2ccccc2c1=O	71.2% (inactive)	92.4% (inactive)	3.5% (inactive)	88.9%	92.4%	0.26% (inactive)	27.3% (inactive)
CC(=O)OC(C(=O)NCc1ccco1)c1cccnc1 (configuration not stated)	104% (inactive)	87% (inactive)	3.39% (inactive)	83.6%	87%	-2.08% (inactive)	2.86% (inactive)
COc1ccc(CCNc2oc(Cc3cccc4ccccc34)nc2C#N)cc1OC	68.8% (inactive)	73.1% (inactive)	-7.3% (inactive)	80.4%	73.1%	-5.07% (inactive)	1.9% (inactive)
Cc1ccc(S(=O)(=O)N(C)CC(=O)NC2CC(C)(C)NC(C)(C)C2)cc1	93.1% (inactive)	96.2% (inactive)	8.25% (inactive)	88%	96.2%	-1.04% (inactive)	0.32% (inactive)
COc1ccc(C(F)(F)F)cc1NC(=O)c1nc2nc(C)cc(C(F)F)n2n1	94% (inactive)	79.9% (inactive)	-3.77% (inactive)	83.7%	79.9%	-1.56% (inactive)	-0.16% (inactive)
CCNc1ccc2c(Cl)cc(=O)oc2c1	68.2% (inactive)	79.8% (inactive)	5.29% (inactive)	74.5%	79.8%	-5.73% (inactive)	-1.59% (inactive)
Cc1ccc(C(=O)Nc2ccc3c(c2)OCO3)o1	83% (inactive)	69.6% (inactive)	-5.72% (inactive)	75.3%	69.6%	-2.6% (inactive)	-3.81% (inactive)
O=c1oc2ccccc2c(O)c1CN1CCCCC1	96.3% (inactive)	99.9% (inactive)	16.1% (inactive)	83.8%	99.9%	-6% (inactive)	2.22% (inactive)
FC(F)(F)c1cc(-c2ccco2)nc(-n2nnc3ccccc32)n1	59.5% (inactive)	79.8% (inactive)	1.45% (inactive)	78.3%	79.8%	-0.91% (inactive)	0.32% (inactive)
COC(=O)CN(c1ccc2c(c1)OCO2)S(C)(=O)=O	102% (inactive)	110% (inactive)	12.5% (inactive)	97.9%	110%	-2.63% (inactive)	6.67% (inactive)
COc1ccc(NC(=O)c2ccco2)cc1NC(=O)c1cccs1	92.2% (inactive)	88.5% (inactive)	-3.49% (inactive)	92%	88.5%	0.13% (inactive)	13.8% (inactive)
CCSc1ccccc1C(=O)NCc1ccc(S(N)(=O)=O)cc1	99.2% (inactive)	93.7% (inactive)	6.25% (inactive)	87.5%	93.7%	-5.2% (inactive)	-1.27% (inactive)
COC(=O)Cn1c2ccccc2c2nc(C)sc21	87.2% (inactive)	92.7% (inactive)	1.14% (inactive)	91.5%	92.7%	-0.8% (inactive)	-3.65% (inactive)
CC(=O)N1CCN(S(=O)(=O)c2ccc(S(=O)(=O)NC3CC3)cc2)CC1	112% (inactive)	92.3% (inactive)	5.03% (inactive)	87.3%	92.3%	-6.8% (inactive)	2.86% (inactive)
CC1(C)CC(=O)C=C(NCCN2CCN(C(=O)Nc3ccccc3)CC2)C1	103% (inactive)	96.4% (inactive)	6.64% (inactive)	89.8%	96.4%	-5.07% (inactive)	3.97% (inactive)
COCCNC(=O)c1ccc(Cl)c(Cl)c1	108% (inactive)	102% (inactive)	17% (inactive)	85%	102%	-3.16% (inactive)	-0.16% (inactive)
CN1CCN(S(=O)(=O)c2ccc(NC(=O)c3ccc(F)cc3)cc2)CC1	94.2% (inactive)	96.8% (inactive)	7.89% (inactive)	88.9%	96.8%	-4% (inactive)	-5.08% (inactive)
O=C(CCCN1C(=O)c2ccccc2C1=O)NCc1cccnc1	95.9% (inactive)	94.2% (inactive)	2.95% (inactive)	91.3%	94.2%	-2.13% (inactive)	-3.49% (inactive)
